The nature of data set [1]: MRT (0 to t) in CD1(ICR) mouse at 1 mg/kg, iv by LC-MS/MS analysis. In kind it is ADME, organism-based. The following applies: in vivo.
A short description of data set [2]: Half life in rat liver microsomes at 1 uM in presence of NADPH cofactor for phase 1 metabolism and measured upto 60 mins by LC-MS/MS analysis. In kind it is ADME, Microsome. Put shortly:
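Liver microsomes (rat or human) incubated with compound at 37 °C, with NADPH for phase I or UDPGA for phase II. Reactions stopped in acetonitrile at set time points, vortexed 5 min, stored at -80 °C. Parent remaining in supernatant measured by LC-MS/MS. t1/2 = -0.693/k, with k the slope of ln fraction remaining versus time.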
(Liver microsomes are vesicles of endoplasmic reticulum, rich in cytochrome P450 enzymes.)

Data set [3] has as its target Cyclin-dependent kinase 6 (Homo sapiens) (UniProt Q00534). Description: Inhibition of recombinant human CDK6 at 20 nM using Ulight-CFFKNIVTPRTPPPSQGK-amide as substrate measured after 60 mins by LANCE assay relative to control. The method in brief:
(§1)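 Single-concentration screen within an 85-kinase panel run by a contract lab, with each compound tested at 20 nM and 200 nM. Human recombinant enzymes were used. Activity was quantified as phosphorylation of a peptide substrate read by LANCE time-resolved detection, and inhibition was expressed relative to control, using the same format as the JAK assay.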

Data set [4] has as its target Calcium/calmodulin-dependent protein kinase type 1 (Homo sapiens) (UniProt Q14012). Kind of data set: Inhibition of recombinant human CAMK1alpha at 20 nM using CREBtide as substrate measured after 30 mins by LANCE assay relative to control. The method in brief: as §1
A general note: TR-FRET usually uses a lanthanide donor and a delayed reading to cut background.

Chain of Calcium/calmodulin-dependent protein kinase type 1 (Homo sapiens) (Q14012 whole entry, looked up): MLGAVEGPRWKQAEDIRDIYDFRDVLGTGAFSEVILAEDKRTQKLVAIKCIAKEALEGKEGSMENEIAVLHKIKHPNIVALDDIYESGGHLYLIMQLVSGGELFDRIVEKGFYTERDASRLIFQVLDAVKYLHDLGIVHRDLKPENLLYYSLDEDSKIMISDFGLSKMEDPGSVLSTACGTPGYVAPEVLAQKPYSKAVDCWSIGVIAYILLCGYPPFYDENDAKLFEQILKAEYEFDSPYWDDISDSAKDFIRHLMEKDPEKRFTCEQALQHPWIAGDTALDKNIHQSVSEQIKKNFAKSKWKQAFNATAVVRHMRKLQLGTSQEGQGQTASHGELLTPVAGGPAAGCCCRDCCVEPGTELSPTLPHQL
Chain of Cyclin-dependent kinase 6 (Homo sapiens) (Q00534 whole entry): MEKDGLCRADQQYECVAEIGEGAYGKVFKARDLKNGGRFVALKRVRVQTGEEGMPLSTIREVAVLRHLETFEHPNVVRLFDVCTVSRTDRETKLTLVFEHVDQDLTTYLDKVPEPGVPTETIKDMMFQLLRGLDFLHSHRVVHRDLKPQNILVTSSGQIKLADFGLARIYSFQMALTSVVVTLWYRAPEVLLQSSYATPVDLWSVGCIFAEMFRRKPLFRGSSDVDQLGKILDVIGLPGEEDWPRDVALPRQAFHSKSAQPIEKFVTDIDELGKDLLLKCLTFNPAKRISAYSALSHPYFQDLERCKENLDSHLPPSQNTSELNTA

In general, MRT last refers to the average time that molecules of a dose stay in the body. As a reminder, the half-life is how long it takes for the measured level to halve. For orientation: inhibition means the percentage by which the read-out fell short of the control. In turn, `O=C(CCCCCn1cc(Nc2ncc(Cl)c(Nc3ccc(Cl)cc3)n2)cn1)NO` gave an MRT last in data set [1] of 16.2 min. Also, the half-life at 1 µM in data set [2] was found to be 14.6 min. For the same compound, the inhibition in data set [3] worked out at 10%; in data set [4] it was 2%.
